Reference: ChEMBL document CHEMBL4715721, “Synthesis and optimization of novel allylated mono-carbonyl analogs of curcumin (MACs) act as potent anti-inflammatory agents against LPS-induced acute lung injury (ALI) in rats” (Eur J Med Chem, 2016)
≈ marks a conversion by molar mass, not a printed value.

Columns and labels:
[1] = test system: RAW264.7; assay: Antiinflammatory activity in mouse RAW264.7 cells assessed as decrease in LPS-induced IL-6 secretion at 10 microM incubated for 30 mins followed by LPS stimulation and measured after 24 hrs by ELISA relative to control; type: functional; details: RAW264.7, 24.5 h, time 1470 min
Procedure, shortened: (§1)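 RAW264.7 cells in DMEM with 10% FBS at 37 °C, 5% CO₂; pretreated with 10 μM for 30 min, then LPS 0.5 μg/mL for 24 h. Medium TNF-α and IL-6 measured by ELISA and normalized to total protein of viable cells; percent inhibition, mean ± SD of three experiments.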

[2] = test system: RAW264.7; assay: Antiinflammatory activity in mouse RAW264.7 cells assessed as decrease in LPS-induced TNF-alpha secretion at 10 microM incubated for 30 mins followed by LPS stimulation and measured after 24 hrs by ELISA relative to control; type: functional; details: RAW264.7, 24.5 h, time 1470 min; procedure, shortened: as §1
[3] = Cytotoxicity against human HL7702 cells assessed as cell survival rate at 10 uM incubated for 24 hrs by MTT assay; type: cell-based; details: HL7702 (L02) cells, read-out: Activity
Procedure, shortened: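 HL-7702 human normal hepatic cells exposed to 10 μM compound for 24 h; viability measured by MTT assay and given as survival rate, mean ± SD of three experiments.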

[4] = Octanol-water partition coefficient, logP of compound; type: physicochemical
[5] = Aqueous kinetic solubility of compound at pH 7.4; type: physicochemical; details: read-out: Kinetic_solubility
[6] = test system: RAW264.7; assay: Cytotoxicity against mouse RAW264.7 cells assessed as cell survival rate at 10 uM; type: cell-based; details: raw264.7, 10 µM
[7] = Chemical stability of compound in PBS buffer containing 5% DMSO at pH 7.4 measured every 5 mins for 25 mins by UV-Vis absorption spectral analysis; type: physicochemical; details: pH 7.4, 25 min
Procedure, shortened: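 Compound diluted from 1 mM stock in phosphate buffer pH 7.4 containing 5% DMSO; UV-visible spectra recorded from 250 to 600 nm at 25 °C in a 1 cm quartz cuvette, every 5 min for 25 min.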

| logP [4] | solubility kinetic [5] | Stabilty [7] | Compound | inhibition at 10 µM [1] | inhibition at 10 µM [2] | viability at 24 h, 10 µM [3] | Activity [6] |
| --- | --- | --- | --- | --- | --- | --- | --- |
| 3.21 | 19.4 mg/mL (≈ 42.5 mM) |  | C=CCc1cc(/C=C2\CN(C3CC3)C/C(=C\c3ccc(N4CCOCC4)cc3)C2=O)ccc1O | 59.8% | 8.19% | 94.3% |  |
| 3.5 | 17.1 mg/mL (≈ 41.2 mM) |  | C=CCc1cc(/C=C2\CN(C3CC3)C/C(=C\c3ccc(N(C)C)cc3)C2=O)ccc1O | 74.4% | 35% | 89.4% |  |
|  |  |  | C=CCc1cc(/C=C2\CN(C(=O)c3ccc(F)cc3)C/C(=C\c3ccc(O)c(CC=C)c3)C2=O)ccc1O | 86.8% |  | 78% | Non-Toxic |
|  |  |  | C=CCc1cc(/C=C2\CN(CC)C/C(=C\c3ccc(O)c(CC=C)c3)C2=O)ccc1O | 67.6% |  | 79.6% | Non-Toxic |
| 4.08 |  |  | C=CCc1cc(/C=C2\CN(C3CC3)C/C(=C\c3ccc(N(CC)CC)cc3)C2=O)ccc1O | 71.9% | 32.1% | 94% |  |
|  |  |  | C=CCc1cc(/C=C2\CN(C(=O)c3ccc(C)cc3)C/C(=C\c3ccc(O)c(CC=C)c3)C2=O)ccc1O | 81.5% |  | 70.1% | Non-Toxic |
|  |  |  | C=CCc1cc(/C=C2\CNC/C(=C\c3ccc(O)c(CC=C)c3)C2=O)ccc1O | 44.4% |  | 77.9% | Non-Toxic |
|  |  | Stable | C=CCc1cc(/C=C/C(=O)/C=C/c2ccc(O)c(CC=C)c2)ccc1O | 59.6% | 7.15% | 73.3% | Non-Toxic |
|  |  |  | C=CCc1cc(/C=C2\CN(C(C)C)C/C(=C\c3ccc(O)c(CC=C)c3)C2=O)ccc1O | 71.6% |  | 85.1% | Non-Toxic |
